Data on twelve compounds can be found in ChEMBL document CHEMBL2157965, “Structure-based design of potent Bcl-2/Bcl-xL inhibitors with strong in vivo antitumor activity” (J Med Chem, 2012).

In data set [1] the target is Induced myeloid leukemia cell differentiation protein Mcl-1 (Homo sapiens, UniProt Q07820). In words: Inhibition of human N-terminal His8-tagged Mcl1 expressed in Escherichia coli BL21(DE3) assessed as inhibition of Fluorescein-labeled BID binding after 1 to 2 hrs by fluorescence polarization assay.
Induced myeloid leukemia cell differentiation protein Mcl-1, sequence (Q07820 whole entry): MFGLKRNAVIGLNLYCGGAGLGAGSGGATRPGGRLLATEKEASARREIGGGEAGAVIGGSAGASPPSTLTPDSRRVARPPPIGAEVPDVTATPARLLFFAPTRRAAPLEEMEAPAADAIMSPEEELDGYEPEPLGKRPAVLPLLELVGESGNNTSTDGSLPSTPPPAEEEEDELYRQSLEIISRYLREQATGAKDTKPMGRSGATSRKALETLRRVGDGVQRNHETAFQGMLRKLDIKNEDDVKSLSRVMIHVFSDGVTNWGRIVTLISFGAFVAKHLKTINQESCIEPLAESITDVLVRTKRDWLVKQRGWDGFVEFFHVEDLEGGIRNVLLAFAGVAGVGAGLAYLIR
In data set [2] the target is Bcl-2-like protein 1 (Homo sapiens, UniProt Q07817). In words: Inhibition of human N-terminal His8-tagged Bcl-XL expressed in Escherichia coli BL21(DE3) assessed as inhibition of Fluorescein-labeled BAK binding after 1 to 2 hrs by fluorescence polarization assay. A general note: Polarisation of emitted light reports the rotation of a fluorescent probe.
Bcl-2-like protein 1, sequence (Q07817 whole entry): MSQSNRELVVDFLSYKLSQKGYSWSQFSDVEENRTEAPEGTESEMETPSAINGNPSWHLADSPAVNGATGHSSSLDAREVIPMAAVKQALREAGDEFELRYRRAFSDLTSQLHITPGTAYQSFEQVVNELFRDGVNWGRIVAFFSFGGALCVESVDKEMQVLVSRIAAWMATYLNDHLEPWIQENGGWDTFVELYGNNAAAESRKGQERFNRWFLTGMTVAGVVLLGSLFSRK
Data set [3] deals with NCI-H146. In words: Induction of apoptosis in human NCI-H146 cells assessed as PARP cleavage after 24 hrs by Western blot analysis. Format: functional, cell-based. Summed up: (§1)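 H146 cells were treated for 24 h at a range of concentrations. Lysates were probed by Western blot with rabbit antibodies to PARP and caspase-3, detecting the cleaved forms. GAPDH served as loading control.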
On the technique in general: A western blot detects proteins with antibodies after separation by electrophoresis.

The test system of data set [4] is NCI-H146. In words: Induction of apoptosis in human NCI-H146 cells assessed as caspase3 activation after 24 hrs by Western blot analysis. Format: functional, cell-based. Put shortly: as §1
Data set [5] has as its system NCI-H146. In words: Induction of cell death in human NCI-H146 cells after 24 hrs by trypan blue assay. Format: functional, cell-based. Put shortly:
(§2)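 H146 cells were treated for 24 h across a range of concentrations. Cell death was scored by trypan blue assay.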

A short description of data set [6]: Inhibition of human N-terminal His6-tagged Bcl2 isoform 2 expressed in Escherichia coli BL21(DE3) assessed as inhibition of Fluorescein-labeled BIM binding after 1 to 2 hrs by fluorescence polarization assay.
The nature of data set [7]: Antiproliferative activity against human NCI-H146 cells after 4 days by WST8 assay. The data set is classed as functional, cell-based. Particulars: NCI-H146, 96 h. Put shortly: (§3)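 Growth inhibition was measured as described previously. IC50 values come from growth curves.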
Background: Tetrazolium assays rely on reduction of a dye to a coloured formazan, in cell work by metabolically active cells.

In data set [8] the test system is NCI-H1963. In words: Antiproliferative activity against human NCI-H1963 cells after 4 days by WST8 assay. The data set is classed as functional, cell-based. Particulars: NCI-H1963, 96 h. Summed up:
as §3

Data set [9] deals with NCI-H1417. In words: Antiproliferative activity against human NCI-H1417 cells after 4 days by WST8 assay. The data set is classed as functional, cell-based. Particulars: NCI-H1417, 96 h. Summed up:
as §3

In data set [10] the test system is NCI-H146. In words: Induction of apoptosis in human NCI-H146 cells assessed as PARP cleavage after 2 hrs by Western blot analysis. Format: functional, cell-based.
For data set [11], the system named is NCI-H146. In words: Induction of apoptosis in human NCI-H146 cells assessed as PARP cleavage at 10 nM after 24 hrs by Western blot analysis. Format: functional, cell-based. Put shortly: as §1
In data set [12] the test system is NCI-H146. In words: Induction of apoptosis in human NCI-H146 cells assessed as PARP cleavage at 30 nM after 2 hrs by Western blot analysis. Format: functional, cell-based.
Data set [13] relates to NCI-H146. In words: Induction of cell death in human NCI-H146 cells at 10 nM after 24 hrs by trypan blue assay. Format: functional, cell-based. Summed up:
as §2

In data set [14] the test system is Mus musculus. In words: Toxicity in SCID mouse assessed as weight loss at 25 mg/kg, iv administered 5 days a week for 2 weeks. Format: organism-based. Also on record: dose 25 mg/kg, route intravenous. Particulars: in vivo.
The test system of data set [15] is NCI-H146. In words: Induction of apoptosis in human NCI-H146 cells assessed as caspase3 activation at 10 nM after 24 hrs by Western blot analysis. Format: functional, cell-based. Put shortly: as §1
Data set [16] relates to NCI-H146. In words: Induction of apoptosis in human NCI-H146 cells assessed as increase in cytochrome c release at 30 nM after 2 hrs. The data set is classed as functional, cell-based.
Data set [17] deals with NCI-H146. In words: Induction of apoptosis in human NCI-H146 cells assessed as increase in cytochrome c release after 2 hrs. The data set is classed as functional, cell-based.

As usually defined, the IC50 is the point on the concentration scale where inhibition reaches its midpoint. For orientation: Ki means the equilibrium dissociation constant of an inhibitor or competing ligand from its target.

Active and inactive are the calls of the source. The calls are words filed in the database; no cut-off is given here. Peptide text beside a SMILES is read from it. Bounds are passed on as bounds.

Regarding `CC(C)C[C@H](NC(=O)[C@H](CCCCN)NC(=O)[C@H](CC(=O)O)NC(=O)CNC(=O)[C@H](Cc1ccccc1)NC(=O)[C@H](CCCNC(=N)N)NC(=O)[C@H](CCCNC(=N)N)NC(=O)[C@H](CC(C)C)NC(=O)[C@H](CCC(N)=O)NC(=O)[C@@H](NC(=O)[C@H](C)NC(=O)[C@H](CS)NC(=O)[C@H](CCC(=O)O)NC(=O)[C@@H](NC(=O)[C@H](CCC(=O)O)NC(=O)[C@H](CC(C)C)NC(=O)[C@@H](N)CCC(=O)O)C(C)C)[C@@H](C)O)C(=O)N[C@@H](CC(N)=O)C(=O)N[C@@H](Cc1ccccc1)C(=O)N[C@@H](CCCNC(=N)N)C(=O)N[C@@H](CCC(N)=O)C(=O)N[C@@H](CCCCN)C(=O)O` (H-ELEVECATQLRRFGDKLNFRQK-OH), the results for the IC50 in data set [1] and in data set [2] were 37 nM and 11000 nM, respectively. Also, in data set [2], the Ki is 3400 nM.

With `Cc1c(C(=O)O)c(-c2cccc(N3CCN(c4ccc(NS(=O)(=O)c5ccc(N[C@H](CCN(C)C)CSc6ccccc6)c([N+](=O)[O-])c5)cc4)CC3)c2)c(-c2ccc(Cl)cc2)n1C`, the concentration for half-maximal inhibition (IC50) in data set [1] is greater than 2000 nM; in [6] it was 1.3 nM. The Activity entry in data set [3], in data set [4] and in [5] was “Dose-dependent effect” each time. For the same compound, the values for the inhibition constant Ki in data set [6] and in [2] were less than 0.6 nM and less than 1 nM, respectively.

In the case of `CN(C)CC[C@H](CSc1ccccc1)Nc1ccc(S(=O)(=O)NC(=O)c2ccc(N3CCN(Cc4ccccc4-c4ccc(Cl)cc4)CC3)cc2)cc1[N+](=O)[O-]` [ABT 737], the IC50 in data set [7] was determined as 37 nM; in [8] it was 59 nM; in data set [9], 412 nM. Also, the Activity entry in [3], in [4] and in data set [5] was “Dose-dependent effect” each time.

As for `Cc1c(C(=O)O)c(-c2cccc(N3CCN(c4ccc(NS(=O)(=O)c5ccc(N[C@H](CCN(C)C)CSc6ccccc6)c([N+](=O)[O-])c5)cc4)CC3)c2)c(-c2ccc(Cl)cc2)n1C1CC1`, the IC50 in data set [7] is 69 nM; in [8] it was 60 nM; in [1], greater than 2000 nM; in data set [9], 154 nM; in data set [6], 17.6 nM; in data set [2], 7.7 nM. The Ki in data set [6] is 4.3 nM; in data set [2], less than 1 nM.

Turning to `Cc1c(C(=O)NCCCN2CCN(C)CC2)c(-c2cccc(N3CCN(c4ccc(C(=O)NS(=O)(=O)c5ccc(N[C@H](CCN(C)C)CSc6ccccc6)c([N+](=O)[O-])c5)cc4)CC3)c2)c(-c2ccc(Cl)cc2)n1C`, the half-maximal inhibitory concentration (IC50) is greater than 10000 nM in data set [7], greater than 10000 nM in [8], greater than 100000 nM in data set [1] and greater than 10000 nM in data set [9]. Besides, in [6], the inhibition constant Ki worked out at 7 nM.

As for `Cc1c(C(=O)NCCCN2CCN(C)CC2)c(-c2ccccc2)c(-c2ccc(Cl)cc2)n1C`, the half-inhibitory concentration (IC50) was greater than 10000 nM in [7]; greater than 10000 nM in data set [8]; greater than 100000 nM in data set [1]; greater than 10000 nM in data set [9]; 103000 nM in data set [6]; 291000 nM in data set [2]. In addition, the Ki was found to be 38000 nM in [6] and 88000 nM in [2].

As for `CSCC[C@H](NC(=O)[C@H](CCCN=C(N)N)NC(=O)[C@H](CCCN=C(N)N)NC(=O)[C@H](CC(C)C)NC(=O)[C@H](CCC(=O)O)NC(=O)[C@H](CCCN=C(N)N)NC(=O)CNC(=O)[C@H](Cc1ccc(O)cc1)NC(=O)[C@H](CCCN=C(N)N)NC(=O)[C@H](CCC(N)=O)NC(=O)[C@H](C)NC(=O)[C@H](C)NC(=O)[C@@H](N)Cc1c[nH]c2ccccc12)C(=O)N[C@@H](CO)C(=O)N[C@@H](CC(=O)O)C(=O)N[C@@H](CCC(=O)O)C(=O)N[C@@H](Cc1ccccc1)C(=O)N[C@H](C(=O)N[C@@H](CC(=O)O)C(=O)N[C@@H](CO)C(=O)N[C@@H](Cc1ccccc1)C(=O)N[C@@H](CCCCN)C(=O)O)C(C)C` (H-WAAQRYGRELRRMSDEFVDSFK-OH), in data set [1], the IC50 was 32000 nM. Moreover, in [2], the IC50 was found to be 5 nM and the Ki was less than 1 nM.

As for `Cc1c(C(=O)NCCCN2CCN(C)CC2)c(-c2cccc(N3CCN(c4ccc(NS(=O)(=O)c5ccc(N[C@H](CCN(C)C)CSc6ccccc6)c([N+](=O)[O-])c5)cc4)CC3)c2)c(-c2ccc(Cl)cc2)n1C`, the half-maximal inhibitory concentration (IC50) in data set [7] was 110 nM; in [8], 72 nM; in data set [1] it was greater than 10000 nM; in [9], 258 nM; in [6], 2 nM. Also, the values for the Ki in [6] and in [2] were less than 0.6 nM and 2.4 nM, respectively.

As to `CNC(=O)c1c(-c2cccc(N3CCN(c4ccc(NS(=O)(=O)c5ccc(N[C@H](CCN(C)C)CSc6ccccc6)c([N+](=O)[O-])c5)cc4)CC3)c2)c(-c2ccc(Cl)cc2)n(C)c1C`, the concentration for half-maximal inhibition (IC50) in data set [7] worked out at 36 nM; in [8] it was 30 nM; in data set [9], 109 nM; in [6], 5 nM. Besides, the values for the Ki in [6] and in data set [2] were 1.1 nM and less than 1 nM, respectively.

`Cc1c(C(=O)O)c(-c2cccc(N3CCN(c4ccc(NS(=O)(=O)c5ccc(N[C@H](CCN(C)C)CSc6ccccc6)c([N+](=O)[O-])c5)cc4)CC3)c2)c(-c2ccc(Cl)cc2)n1C(C)C`: the IC50 in data set [1] is greater than 2000 nM; in [2], 4.8 nM. Also, the Activity result in data set [10] is “Dose-dependent effect”; in data set [3] it was “Dose-dependent effect”; in data set [4] it was “Dose-dependent effect”; in data set [14] it was “Toxic”; in data set [5] it was “Dose-dependent effect”; in data set [17], “Dose-dependent effect”. Moreover, the outcome in data set [11], in data set [12], in [13], in data set [15] and in [16] was Active. In data set [2], the Ki is less than 1 nM.

With `Cc1cc(-c2cccc(N3CCN(c4ccc(NS(=O)(=O)c5ccc(N[C@H](CCN(C)C)CSc6ccccc6)c([N+](=O)[O-])c5)cc4)CC3)c2)c(-c2ccc(Cl)cc2)n1C`, the half-inhibitory concentration (IC50) is greater than 10000 nM in data set [7], greater than 10000 nM in data set [1] and 11 nM in [2]. Further, in data set [2], the Ki is 1.2 nM.

In [8], `CN1CCN(CCCNC(=O)c2c(-c3ccccc3)c(-c3ccc(Cl)cc3)cn2CC[C@H](O)CO)CC1` showed a half-maximal inhibitory concentration (IC50) greater than 10000 nM.
